Tests used:
[1] = tested on: mouse macrophage J774 cells; type: cell-based; conditions: 0.3 mg/mL peptide in human plasma, 2% apoB-depleted plasma, 4 h
How it was run: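 Mouse macrophage J774 cells were incubated 4 h with 2% apoB-depleted plasma samples. The plasma was human plasma pre-treated with peptide at 0.3 mg/mL (~270 μM cyclic peptide), with a concentration range for one peptide. Efflux was expressed relative to vehicle-treated plasma, set as 0% efflux. Samples were run in quadruplicate and reported as mean ± SD. Peptide alone as acceptor was also tested against vehicle.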

human plasma HDL = assay: Human plasma remodeling, Western blot for human apoA-I; type: biochemical; conditions: Western blot, 0.4, 0.2, 0.1 mg/mL
How it was run: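 Lipid-poor pre-beta HDL was then detected by Western blotting for human apoA-I. The positive control was a control peptide at 0.1 mg/mL, and the negative control was 10% sucrose.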

human plasma HDLs = assay: Pre-beta HDL ELISA after incubating human plasma with peptide; type: biochemical; conditions: ELISA screen
How it was run: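 Peptides were incubated with human plasma in vitro for 1 h. Pre-beta HDL was then quantified by ELISA and reported as the concentration of pre-beta HDL generated, as mean ± SD.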

Substance	cholesterol efflux, in words [1]	plasma HDL remodeling, in words (human plasma HDL)	HDL remodeling activity (pre-beta HDL formation), in words (human plasma HDLs)
Ac-wLwSeQsO-NH2 [compound 82]	failed to remodel plasma HDL or promote cholesterol efflux	failed to remodel plasma HDL	
WlWrEqEr [compound 22]			nearly identical
c[wL^MewSeQ^MesO] [compound 83]	greatly diminished	greatly diminished	
pyLwKsKsK [compound 37]			promoted HDL remodeling
wAOwReQeR [compound 24]			less active than peptide 21
wHLwReQeR [compound 23]			less active than peptide 21
wLWReQeR [compound 28]			reduced
wLwErQrE [compound 30]	dramatically reduced compared to that of 21		dramatically reduced compared to 21
wLwREQeR [compound 29]			reduced
wLwReQeO [compound 18]			essentially inactive
wMeLwReMeQeR [peptide 27]			greatly diminished compared to 21
wNAwReQeR [compound 26]			less active than peptide 21
wWwReQeR [compound 25]			less active than peptide 21
